Tests used:
[1] = biological target: TbPol I (Mycobacterium tuberculosis, UniProt P9WNU5); assay: Fluorescence-based pol activity assay, Tb Pol I; assay type: biochemical; details: 20 μM PNR-7-02; mean (±SD)
[2] = biological target: T1, hpol ε (Homo sapiens, UniProt Q07864, D275A/E277A); assay: Fluorescence-based pol activity assay, hpol ε; assay type: biochemical
T1 sequence (Q07864 1-1189 D275A/E277A limits assumed): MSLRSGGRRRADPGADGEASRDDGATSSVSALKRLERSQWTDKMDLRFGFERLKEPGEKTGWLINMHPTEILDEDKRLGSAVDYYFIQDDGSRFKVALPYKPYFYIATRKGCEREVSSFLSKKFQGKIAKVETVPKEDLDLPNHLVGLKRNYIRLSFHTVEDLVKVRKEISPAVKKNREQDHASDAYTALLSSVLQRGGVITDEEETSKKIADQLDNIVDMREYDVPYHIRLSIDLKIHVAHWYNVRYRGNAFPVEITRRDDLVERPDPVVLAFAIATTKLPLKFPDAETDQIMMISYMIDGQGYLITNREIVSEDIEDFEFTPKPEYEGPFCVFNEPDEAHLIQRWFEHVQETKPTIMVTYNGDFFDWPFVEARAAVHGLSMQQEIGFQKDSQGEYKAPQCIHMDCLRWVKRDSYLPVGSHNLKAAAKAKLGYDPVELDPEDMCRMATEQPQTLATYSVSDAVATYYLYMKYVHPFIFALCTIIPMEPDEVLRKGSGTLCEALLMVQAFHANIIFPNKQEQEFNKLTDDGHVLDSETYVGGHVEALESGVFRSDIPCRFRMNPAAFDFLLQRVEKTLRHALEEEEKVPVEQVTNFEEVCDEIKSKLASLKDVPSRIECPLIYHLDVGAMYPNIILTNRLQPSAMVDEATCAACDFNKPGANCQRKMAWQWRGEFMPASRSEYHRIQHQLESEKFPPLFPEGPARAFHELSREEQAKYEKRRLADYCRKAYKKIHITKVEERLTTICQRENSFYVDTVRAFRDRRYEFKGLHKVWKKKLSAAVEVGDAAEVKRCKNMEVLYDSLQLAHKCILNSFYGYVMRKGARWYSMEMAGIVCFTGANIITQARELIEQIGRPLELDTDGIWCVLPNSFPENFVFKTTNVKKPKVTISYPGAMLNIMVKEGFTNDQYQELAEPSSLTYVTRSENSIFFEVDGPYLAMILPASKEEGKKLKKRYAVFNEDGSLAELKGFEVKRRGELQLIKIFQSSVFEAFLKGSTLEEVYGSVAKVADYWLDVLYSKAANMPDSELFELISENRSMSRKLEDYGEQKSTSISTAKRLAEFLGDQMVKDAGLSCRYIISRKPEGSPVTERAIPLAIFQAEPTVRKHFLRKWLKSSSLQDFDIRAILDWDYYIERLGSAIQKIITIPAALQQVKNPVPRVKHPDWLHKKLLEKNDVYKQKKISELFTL

[3] = biological target: T2, hpol η (Homo sapiens, UniProt Q9Y253); assay: HPG labeling / MS protein footprinting of hpol η; assay type: binding; details: 20 and 100 μM PNR-7-02
T2 sequence (Q9Y253 1-437): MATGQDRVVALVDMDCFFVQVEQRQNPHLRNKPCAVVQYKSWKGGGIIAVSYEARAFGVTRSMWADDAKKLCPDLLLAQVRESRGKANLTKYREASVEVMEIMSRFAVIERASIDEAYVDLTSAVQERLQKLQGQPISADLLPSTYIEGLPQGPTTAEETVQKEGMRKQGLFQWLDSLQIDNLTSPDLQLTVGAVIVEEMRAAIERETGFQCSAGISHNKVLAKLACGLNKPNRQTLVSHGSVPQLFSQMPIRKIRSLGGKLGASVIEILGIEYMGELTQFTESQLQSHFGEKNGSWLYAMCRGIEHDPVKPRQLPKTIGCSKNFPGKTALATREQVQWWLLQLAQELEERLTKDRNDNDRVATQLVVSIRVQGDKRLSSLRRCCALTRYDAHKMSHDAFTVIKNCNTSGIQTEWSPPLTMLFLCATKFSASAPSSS
How it was run: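 Protein footprinting: hpol η (10 μM) preincubated 10 min at 37 °C with 20 μM (1:2) or 100 μM (1:10) test compound in 50 mM HEPES pH 7.8, 10 mM MgCl₂, 10% DMSO. Then 500 μM HPG for 60 min at 37 °C in the dark; quenched with 200 mM arginine. SDS-PAGE, then MS. Modified arginine taken as fraction of total per residue, normalized to the HPG-alone sample.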

[4] = system: HAP-1 cells (hpol η-proficient, parental); assay: Cell viability; assay type: cell-based, human; details: for Combination index (CI) with CDDP: Chou–Talalay
How it was run: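 HAP-1 parental or CRISPR hpol η-null cells in IMDM with 10% FBS and 1% antibiotic/antimycotic, passage 8–10, seeded 5000 cells/well. Next day: CDDP 0–100 μM alone or with 0.1 or 1 μM test compound, 48 h. Cells washed twice in DPBS, then 2 μM Calcein-AM for 30 min at 25 °C; fluorescence ex 490/em 520 nm. Viability as % of untreated. […] Combination index by Chou–Talalay.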

[5] = system: OVCAR3 cells; assay: Combined treatment of OVCAR3 cells with CDDP and PNR-7-02; assay type: cell-based, human
[6] = system: γH2AX in hpol η-deficient HAP-1 cells; assay: γH2AX immunoblotting, hpol η-deficient HAP-1 cells; assay type: cell-based, human
How it was run: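 HAP-1 cells treated with DMSO or 0.5 μM CDDP combined with 0.1 or 1 μM test compound. Pellets lysed at 4 °C in HEPES pH 7.5/Triton X-100 buffer with phosphatase and protease inhibitors. 30–40 μg protein run on 4–20% SDS-PAGE, transferred to nitrocellulose. Probed with anti-γH2AX (S139) 1:1500 and HRP anti-rabbit 1:4000; β-actin loading control; chemiluminescence. Bands normalized to β-actin, relative to DMSO; three biological replicates; t test.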

Chain of TbPol I (P9WNU5 whole entry): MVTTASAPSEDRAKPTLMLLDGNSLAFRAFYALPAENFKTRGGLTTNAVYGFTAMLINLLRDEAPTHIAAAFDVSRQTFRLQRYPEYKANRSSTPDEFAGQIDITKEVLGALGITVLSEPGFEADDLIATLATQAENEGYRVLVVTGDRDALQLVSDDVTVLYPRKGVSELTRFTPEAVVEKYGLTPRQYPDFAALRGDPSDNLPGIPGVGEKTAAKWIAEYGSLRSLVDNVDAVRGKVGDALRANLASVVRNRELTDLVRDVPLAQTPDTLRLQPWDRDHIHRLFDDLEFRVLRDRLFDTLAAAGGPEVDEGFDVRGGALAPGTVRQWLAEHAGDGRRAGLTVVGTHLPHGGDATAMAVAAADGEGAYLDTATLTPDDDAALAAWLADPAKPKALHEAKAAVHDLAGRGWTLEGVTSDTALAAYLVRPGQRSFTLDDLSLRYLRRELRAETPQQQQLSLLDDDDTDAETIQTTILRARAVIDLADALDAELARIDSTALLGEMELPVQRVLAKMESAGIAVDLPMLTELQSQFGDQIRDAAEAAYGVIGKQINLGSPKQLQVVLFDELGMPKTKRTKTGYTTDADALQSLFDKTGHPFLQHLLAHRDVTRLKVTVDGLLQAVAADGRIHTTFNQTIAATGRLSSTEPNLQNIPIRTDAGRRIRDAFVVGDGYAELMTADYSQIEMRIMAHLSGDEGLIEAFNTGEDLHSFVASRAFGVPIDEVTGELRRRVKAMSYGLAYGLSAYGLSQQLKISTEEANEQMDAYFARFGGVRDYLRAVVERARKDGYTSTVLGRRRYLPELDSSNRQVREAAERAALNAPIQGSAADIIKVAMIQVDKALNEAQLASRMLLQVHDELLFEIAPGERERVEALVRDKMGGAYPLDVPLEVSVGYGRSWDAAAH

Structure (SMILES): O=C1NC(=S)NC(=O)C1=Cc1cn(Cc2ccc3ccccc3c2)c2ccc(Cl)cc12 [PNR-7-02, 5-((5-chloro-1-(naphthalen-2-ylmethyl)-1H-indol-3-yl)methylene)-2-thioxodihydropyrimidine-4,6-(1H,5H)-dione]
- Pol activity relative to DMSO control, TbPol I [1]: 93 (±2) %
- Pol activity relative to DMSO control, hpol ε ([2]; 20 μM PNR-7-02, mean (±SD)): 32 (±5) %
- Specificity for hpol η over replicative pols (hpol ε) ([2]; from activity at 20 μM PNR-7-02): 5–10 fold
- HPG modification of Arg351 of hpol η [3]: completely abrogated
- Combination index values with CDDP, hpol η-proficient cells (summary) ([4]; hpol η-proficient cells co-treated with PNR-7-02): 0.4–0.6
- Combination index (CI) with CDDP ([4]; parental HAP-1, 0.1 μM PNR-7-02): 0.47
- Combination index (CI) with CDDP ([4]; parental HAP-1, 1 μM PNR-7-02): 0.59
- Decrease of CDDP EC50 on co-treatment with PNR-7-02 ([4]; parental HAP-1, both concentrations of inhibitor (0.1 and 1 μM)): > 2 fold
- EC50 ([4]; read-out: EC50, cell viability, PNR-7-02 alone, hpol η-proficient parental HAP-1, 48 h): 4.6 µM
- Combination index (CI) with CDDP [5]: 0.4
- μH2AX, combination treatment versus CDDP alone ([6]; CDDP + PNR-7-02): did not increase
- μH2AX formation ([6]; PNR-7-02 alone): did not change
